Shown are actives, neighbours in structure and some others; about 4.1% of the full set was active somewhere.
AHR act: AHR activators, primary screen, cell-based, luminescence, luciferase reporter, human | Aryl hydrocarbon receptor (Homo sapiens), P35869 | AHR-responsive luciferase reporter cells | activation, % at 5 µM | hit rate 2.5% among 320,000 | AID 2796, 2010; in the data active = activation above about 47%;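 also: 0% = vehicle wells and 100% = reference agonist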
TbMetRS inhib: T. brucei MetRS inhibitors, primary screen, biochemical, luminescence; purified T. brucei MetRS, ATP depletion, Kinase-Glo luminescence; inhibition, % at 11.9 µM; hit rate 0.4% among 360,000;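 active = inhibition above a per-plate cutoff of the control wells' mean inhibition plus 3 SD, cut at about 5.5% in these data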;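 also: 0% = DMSO wells median and 100% = median of wells with control inhibitor compound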
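Material: parasite MetRS enzyme / Replication: singlicate, one well per compound / Signal: luminescence of leftover ATP / Schedule: 2 h aminoacylation at 25 °C after 15 min preincubation / Medium: HEPES-MgCl2-KCl buffer plus DTT, spermine, BSA, pyrophosphatase / Doses: 11.9 µM single point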
TAG inh: inhibitors of triacylglycerol accumulation, primary screen, cell-based, uHTS, fluorescence, H9c2; inhibition, % at 12.5 µM; H9c2 cells, Nile Red lipid (TAG) fluorescence; cells loaded with 200 µM oleic acid; hit rate 0.66% among 230,000;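 active = pattern-corrected inhibition of lipid staining of at least 50% with the nuclear-stain viability signal not falling by more than 50%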;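 also: 0% = DMSO wells and 100% = triacsin C control wells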
Efflux pump inh: inhibitors of Candida efflux pumps in yeast, primary screen, S. cerevisiae, Nile Red, multiplex; AID 485275, 2010; hit rate 0.44% among 330,000; S. cerevisiae Candida pump triplex; inhibition, % at 10 µM;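 active = plate passing quality check with inhibition over a set limit, or well fluorescence over plate mean plus 4 SD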;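 also: Nile Red retained in pooled yeast measured as flow cytometry median fluorescence; 0% = buffer negative control and 100% = Enniatin B positive control; higher means more Nile Red kept so more efflux inhibition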
SMARCA2 activ: SMARCA2 (BRM) function activators, primary screen, cell-based, luminescence, high throughput | MG213 cells, MMTV-luciferase reporter, dexamethasone, overnight | AID 652017, 2013 | hit rate 1% among 370,000 | activation, % at 9.1 µM; in the data active = activation above about 7.8%;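 also: 0% = vehicle wells and 100% = reference activator wells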
SMARCA2 act conf: SMARCA2 (BRM) function activators, confirmation, cell-based, luminescence, triplicate. hit rate 30% among 3,500. shares compounds with SMARCA2 activ. activation, % at 9.1 µM. MG213 cells, MMTV-luciferase with dexamethasone, overnight; MG213 cells expressing E1A, Rb sequestered; DMSO wells 0%, reference activator 100%. AID 652260, 2013;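 active = activation above its plate's cutoff, the mean activation of tested wells plus 3 SD, cut at about 7.9% in these data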
GAL4-VP16 Luc: GAL4-VP16 luciferase reporter activation, counter-screen for SMARCA2 (BRM) activator project, cell-based, pG5luc, luminescence, high throughput | shares compounds with SMARCA2 activ | HEK293 GAL4-VP16 pG5luc reporter; scaled: DMSO wells 0%, SAHA wells 100% | activation, % at 9.1 µM | hit rate 41% among 3,500;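 active = activation above the solvent-only control well mean plus 3 SD, averaged across control plates, cut at about 5.2% in these data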
Active calls of the source: *; x = not tested or not shown.

SMILES | AHR act | TbMetRS inhib | TAG inh | Efflux pump inh | SMARCA2 activ | SMARCA2 act conf | GAL4-VP16 Luc
COCCCN1C(=O)[C@H](CC(=O)N2CCC(c3ccccc3)CC2)[C@]2(C(=O)OC)CCCCC=C12 | x | x | x | x | -4 | x | x
Cc1cc(C)c2cc(C#N)c(NCCNC(=O)c3ccccc3)nc2c1 | x | -1 | x | x | -4 | x | x
COC(=O)[C@]12C[C@H](CC(=O)NCc3cccc4ccccc34)C(=O)N(Cc3ccc4c(c3)OCO4)C1=C[C@H](COCc1ccccc1)O[C@@H]2C | x | x | x | x | -8 | x | x
COc1cc(CNc2cccc(F)c2)cc(Br)c1O | 11 | 0 | x | 0 | 9.2* | 5 | 2
Cc1nn(C)cc1/C=N/NC(=O)c1ccco1 | 3 | -1 | -2 | 0 | 9.1* | 8 | 2
CCCCCCCCN1CCS(=O)(=O)N(Cc2ccc(Cl)cc2)C(C(=O)OC)C1 (stereo not drawn) | x | x | x | x | 0 | x | x
CCc1ccc(-n2nc3cc(C)c(N)cc3n2)cc1 | 0 | -1 | 39 | 0 | 11* | 5 | 13*
C[C@H]1C2CC(OC(=O)Nc3ccc4c(c3)OCO4)C(C2)[C@H]2CCCCN21 (stereo partly drawn) | x | x | x | x | -2 | x | x
COc1ccc(CC(=O)Nc2ccc(S(=O)(=O)Nc3nccs3)cc2)cc1 | 1 | 0 | x | 0 | 0 | x | x
CCOC(=O)N1CCN(c2c(N3CCC(N4CCCCC4)CC3)c(=O)c2=O)CC1 | -3 | 0 | 4 | 0 | 8.0* | 0 | 2
O=C(N/N=C/c1ccc(-c2ccccc2C(=O)O)o1)c1cccs1 | 6 | 0 | -1 | 0 | 8.6* | 1 | 3
COc1ccc(C2=NN(C(=O)CSc3nnc(C)c(=O)n3N)C(c3ccco3)C2)cc1 (stereo not drawn) | -3 | 0 | -1 | 0 | 13* | 2 | 1
Cc1c2c(nc3c(C(=O)NC4CCCC4)cnn13)CCCC2 | 21 | -1 | x | 0 | 1 | x | x
CN(C)c1ccc(-c2nnc(-c3ccc(S(=O)(=O)C(F)F)cc3)o2)cc1 | 15 | 1 | -1 | 0 | 0 | x | x
COc1ccc(NC(=O)c2ccc(OC(F)F)cc2)cc1Cl | 26 | -1 | x | 0 | 1 | x | x
COCCCN1C(=O)[C@H](CC(=O)NCCCN2CCCC2=O)[C@]2(C(=O)OC)CCCCC=C12 | x | x | x | x | 3 | x | x
COc1ccc(N2CCN(CCNS(=O)(=O)c3ccc(Br)s3)CC2)cc1 | x | x | x | x | -2 | x | x
CCc1nnc(NC(=O)CSc2ccc(-c3nc4ccc(C)cc4[nH]3)cn2)s1 | 66* | 3 | x | 0 | 8.7* | 8.4* | 12*
Oc1cccc(Nc2ncnc3ccccc23)c1 | 10 | 1 | x | 0 | 8.1* | 1 | 1
Cc1c(Cl)cnc(NC(=O)COC(=O)CCc2nc3ccccc3s2)c1Cl | 18 | -1 | x | 0 | 9.3* | -2 | 0
CCOC(=O)C1CN(S(C)(=O)=O)c2cc(CC(=O)OC)ccc2O1 (stereo not drawn) | -2 | 0 | x | 0 | 8.2* | -1 | 1
CC(=O)c1ccc(NC(=O)/C(Cl)=C/c2ccccc2)cc1 | -5 | 0 | 4 | 0 | 9.7* | 13* | 12*
COc1ccc(C2=Nn3c(nnc3-c3ccccc3OC)SC2)cc1OC1CCOC1 (stereo not drawn) | 16 | 0 | 24 | 0 | 8 | x | x
CCSc1nnc(NC(=O)COc2ccc3ccccc3c2)s1 | 7 | -2 | 0 | 0 | 1 | x | x
CCN=C1NC(c2ccccc2C(F)(F)F)C(C(=O)OC)=C(C)N1Cc1ccc(C(F)(F)F)cc1 (stereo not drawn) | x | x | x | x | -2 | x | x
COc1cc(OC)c(C(=O)O/N=C(\N)c2ccccc2)cc1OC | 78* | 0 | x | 0 | 8.6* | 3 | 2
Fc1cccc(CSc2ccc(-c3ccco3)nn2)c1 | -10 | 0 | x | 0 | 15* | 13* | 5.5*
CCCCC#Cc1ccccc1COC[B-](F)(F)F | x | x | x | x | 17* | 7.9* | 5.9*
CCOC(=O)c1cccc(NC(=O)c2cncc(Br)c2)c1 | 24 | -2 | x | 0 | 9.0* | 5 | 3
